The test system of data set [1] is SH-SY5Y. In words: Neuroprotective activity against amyloid beta (1 to 42)-induced Alzheimer's disease model in human SH-SY5Y cells assessed as reduction in necrosis rate incubated for 24 hrs by Annexin V-FITC/propidium iodide staining flow cytometry. Further details: scale not given: the % may be the effect or the level left. It counts as functional. The procedure, abridged:
(§1)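 Differentiated SH-SY5Y cells given 24 h Aβ1-42 (20 μM) with or without compound. 5 x 10^4 cells pelleted and resuspended in 1X binding buffer. Annexin V-FITC and PI added, 5 min in the dark, then fixed in 4% paraformaldehyde. Flow cytometry sorted cells into viable, early apoptotic, late apoptotic/necrotic and necrotic fractions.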

The subject of data set [2] is SH-SY5Y. The data set is described as follows: Neuroprotective activity against amyloid beta (1 to 42)-induced neurotoxicity in human SH-SY5Y cells assessed as increase in cell viability at 0.1 to 100 uM incubated for 24 hrs by MTT assay. Format: functional, cell-based. Particulars: dose 0.1-100 µM. The essentials: (§2)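 Differentiated SH-SY5Y cells co-treated 24 h with compound (0.1–100 μM) and Aβ1-42 (20 μM). Vehicle 0.1% DMSO; 1% Triton X positive control. MTT added for 3 h at 37 °C, formazan dissolved in DMSO, absorbance read at 570 nm. Mean ± SD from at least six independent experiments.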
Background: Tetrazolium dyes change colour on reduction, which living cells bring about.

In data set [3] the test system is SH-SY5Y. In words: Neuroprotective activity against amyloid beta (1 to 42)-induced Alzheimer's disease model in human SH-SY5Y cells assessed as decrease in AChE activity at 25 uM incubated for 24 hrs by Colorimetric assay. Format: functional. The arrangement: scale not given: the % may be the effect or the level left. The essentials: (§3)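 SH-SY5Y cells grown in DMEM:F12 with 10% FBS, differentiated with retinoic acid for 5 days, then serum-free medium with 10 μM retinoic acid plus 25 ng/mL BDNF, used within 10 days. Co-treated with 20 μM Aβ1-42 for 24 h; DMSO ≤0.1% vehicle. Cells lysed 15 min at room temperature, centrifuged; AChE measured in supernatant by colorimetric kit at 410 nm.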

The test system of data set [4] is SH-SY5Y. The data set is described as follows: Neuroprotective activity against amyloid beta (1 to 42)-induced Alzheimer's disease model in human SH-SY5Y cells assessed as reduction in necrosis rate at 25 to 50 uM incubated for 24 hrs by Annexin V-FITC/propidium iodide staining flow cytometry. Format: functional, cell-based. Particulars: dose 25-50 µM, DDE = dose-dependent effect. The essentials: as §1
For orientation: In flow cytometry, cells or beads pass a laser one at a time.

Data set [5] can be described thus: Induction of DNA damage in human blood assessed as increase in 8-OH-dG level at 0.1 to 100 uM incubated for 24 hrs. Format: toxicity, tissue-based. Particulars: dose 0.1-100 µM. The procedure, abridged: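 Heparinized human peripheral blood cultured with phytohemagglutinin in PB-MAX medium, with compounds added at culture start. 8-OH-dG measured by competitive ELISA (8-OH-dG–AChE conjugate competing for monoclonal antibody). Detects free and DNA-incorporated 8-OH-dG. Read at 405–420 nm.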

The subject of data set [6] is SH-SY5Y. In words: Neuroprotective activity against amyloid beta (1 to 42)-induced neurotoxicity in human SH-SY5Y cells assessed as increase in cell viability at 50 uM incubated for 24 hrs by MTT assay. Format: functional. The procedure, abridged:
as §2

Data set [7] deals with SH-SY5Y. The data set is described as follows: Neuroprotective activity against amyloid beta (1 to 42)-induced Alzheimer's disease model in human SH-SY5Y cells assessed as inhibition of apoptosis at 50 uM incubated for 24 hrs by Hoechst 33258 staining fluorescence microscopy. Format: functional, cell-based. The procedure, abridged:
(§4)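 RA/BDNF-differentiated SH-SY5Y cells incubated 24 h with Aβ1-42 (20 μM) alone or with test agent at 25 or 50 μM. Fixed in 4% paraformaldehyde in PBS, 30 min at 4 °C. Stained with 1 mM Hoechst 33258 for 5 min at room temperature. Nuclear morphology examined by fluorescence microscopy.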

Data set [8] relates to SH-SY5Y. In words: Neuroprotective activity against amyloid beta (1 to 42)-induced neurotoxicity in human SH-SY5Y cells assessed as increase in cell viability at 50 uM incubated for 24 hrs by LDH release assay. It counts as functional. The procedure, abridged: (§5)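 Differentiated SH-SY5Y cells exposed 24 h to compound with Aβ1-42 (20 μM). Supernatant mixed 1:1 with LDH reaction mixture and held 30 min at room temperature. Lactate-to-pyruvate conversion with NAD+ reduction read as absorbance at 490 nm. Mean ± SD, at least six independent experiments.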

The subject of data set [9] is SH-SY5Y. In words: Neuroprotective activity against amyloid beta (1 to 42)-induced neurotoxicity in human SH-SY5Y cells assessed as increase in cell viability at 25 uM incubated for 24 hrs by LDH release assay. It counts as functional. The procedure, abridged: as §5
The subject of data set [10] is SH-SY5Y. The data set is described as follows: Antioxidant activity against amyloid beta (1 to 42)-induced Alzheimer's disease model in human SH-SY5Y cells assessed as increase of TAC level at 50 uM by ABTS assay. It counts as functional, cell-based. The procedure, abridged: (§6)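 Differentiated SH-SY5Y cells: grown in DMEM:F12 with 10% FBS, then 10 μg/mL retinoic acid for 5 days, then serum-free medium with 10 μM retinoic acid and 25 ng/mL BDNF. Co-exposed 24 h to Aβ1-42 (20 μM) plus compound. Vehicle 0.1% DMSO. Automated kits on culture samples. TAC: ABTS decolorization at 660 nm, Trolox calibration. TOS: ferrous-to-ferric chelator oxidation, H2O2 calibration, µM H2O2 equivalent/L. n = 6.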

Data set [11] deals with SH-SY5Y. The data set is described as follows: Neuroprotective activity against amyloid beta (1 to 42)-induced Alzheimer's disease model in human SH-SY5Y cells assessed as protection against amyloid beta (1 to 42)-induced nuclear integrity damage at 50 uM incubated for 24 hrs by Hoechst 33258 staining fluorescence microscopy. It counts as functional, cell-based. The essentials: as §4

Data set [12] concerns SH-SY5Y. In words: Antioxidant activity against amyloid beta (1 to 42)-induced Alzheimer's disease model in human SH-SY5Y cells assessed as decrease of TOS level at 25 uM. It counts as functional, cell-based. The procedure, abridged: as §6
Data set [13] deals with SH-SY5Y. In words: Neuroprotective activity against amyloid beta (1 to 42)-induced Alzheimer's disease model in human SH-SY5Y cells assessed as protection against amyloid beta (1 to 42)-induced nuclear integrity damage at 25 uM incubated for 24 hrs by Hoechst 33258 staining fluorescence microscopy. It counts as functional, cell-based. The essentials:
as §4

For data set [14], the system named is SH-SY5Y. In words: Neuroprotective activity against amyloid beta (1 to 42)-induced Alzheimer's disease model in human SH-SY5Y cells assessed as decrease in AChE activity at 50 uM incubated for 24 hrs by Colorimetric assay. Format: functional. Further details: scale not given: the % may be the effect or the level left. The procedure, abridged:
as §3

Data set [15] has as its system SH-SY5Y. The data set is described as follows: Neuroprotective activity against amyloid beta (1 to 42)-induced neurotoxicity in human SH-SY5Y cells assessed as increase in cell viability at 100 uM incubated for 24 hrs by MTT assay. It counts as functional. The essentials: as §2
For data set [16], the system named is SH-SY5Y. In words: Neuroprotective activity against amyloid beta (1 to 42)-induced neurotoxicity in human SH-SY5Y cells assessed as increase in cell viability at 100 uM incubated for 24 hrs by LDH release assay. It counts as functional. The essentials: as §5
In general terms: LDH in the medium is a marker of cell lysis.

For data set [17], the system named is SH-SY5Y. In words: Antioxidant activity against amyloid beta (1 to 42)-induced Alzheimer's disease model in human SH-SY5Y cells assessed as increase of TAC level at 25 uM by ABTS assay. Format: functional, cell-based. The procedure, abridged:
as §6

Data set [18] has as its system SH-SY5Y. In words: Neuroprotective activity against amyloid beta (1 to 42)-induced Alzheimer's disease model in human SH-SY5Y cells assessed as inhibition of apoptosis at 25 uM incubated for 24 hrs by Hoechst 33258 staining fluorescence microscopy. It counts as functional, cell-based. The essentials:
as §4

For data set [19], the system named is SH-SY5Y. In words: Antioxidant activity against amyloid beta (1 to 42)-induced Alzheimer's disease model in human SH-SY5Y cells assessed as decrease of TOS level at 50 uM. It counts as functional, cell-based. The essentials: as §6
For data set [20], the system named is SH-SY5Y. The data set is described as follows: Neuroprotective activity against amyloid beta (1 to 42)-induced neurotoxicity in human SH-SY5Y cells assessed as increase in cell viability at 25 uM incubated for 24 hrs by MTT assay. It counts as functional. The essentials: as §2
Data set [21] is described as follows: Genotoxicity in human blood assessed as frequency of sister chromatid exchange at 0.1 to 100 uM by BrdU/Giemsa staining based fluorescence assay. It counts as toxicity, tissue-based. Particulars: dose 0.1-100 µM. The procedure, abridged:
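Human peripheral blood cultured in PB-MAX karyotyping medium with phytohemagglutinin; compounds added just before incubation. BrdU added; demecolcine at 70 h 30 min. Then 0.075 M KCl hypotonic treatment, methanol/acetic acid (3:1) fixation, slides aged 3 days, fluorescence plus Giemsa staining. 25 second-division metaphases (42–46 chromosomes) scored per condition; result given as SCEs/cell.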

The source made the active and inactive calls. The rule behind the calls is not given here.

On to `CC1(C)C2CC3OB(CNC(=O)CCCC[C@H]4CCSS4)O[C@]3(C)C1C2` (stereo partly drawn), for which the Activity is 68.38% with SH-SY5Y [1]; 18.77% in the data set with SH-SY5Y [3]; “Dde” in the data set on SH-SY5Y [4]; “Non-Toxic” in data set [5]; 29.94% in the data set with SH-SY5Y [6]; 67.37% in the data set with SH-SY5Y [8]. The Activity in the data set with SH-SY5Y [9] is recorded as 62.91%; in the data set on SH-SY5Y [14], 22.96%; in the data set with SH-SY5Y [15] it was 32.92%; in the data set with SH-SY5Y [16], 70.65%; in the data set with SH-SY5Y [20], 25.14%; in data set [21] it was “Non-Toxic”. The outcome in the data set with SH-SY5Y [2], with SH-SY5Y [7], in the data set with SH-SY5Y [10], in the data set with SH-SY5Y [11], in the data set with SH-SY5Y [12] and in the data set on SH-SY5Y [13] was Active. For the same compound, the outcome with SH-SY5Y [17], in the data set with SH-SY5Y [18] and in the data set with SH-SY5Y [19] was Active.

With `O=C(O)CCCCC1CCSS1` (stereo not drawn) [LIPOIC ACID, ALPHA], the Activity is 65.97% with SH-SY5Y [1]; 13.17% in the data set on SH-SY5Y [3]; “Dde” with SH-SY5Y [4]; “Non-Toxic” in [5]; 19.01% in the data set on SH-SY5Y [6]; 58.68% in the data set with SH-SY5Y [8]. Besides, the Activity is reported as 53.05% with SH-SY5Y [9]; 16.66% in the data set with SH-SY5Y [14]; 20.73% with SH-SY5Y [15]; 59.86% in the data set on SH-SY5Y [16]; 14.78% in the data set on SH-SY5Y [20]; “Non-Toxic” in data set [21]. In addition, the result in the data set with SH-SY5Y [2], in the data set with SH-SY5Y [7], in the data set on SH-SY5Y [10], in the data set on SH-SY5Y [11], in the data set with SH-SY5Y [12] and in the data set with SH-SY5Y [13] was Active. Moreover, the result with SH-SY5Y [17], in the data set with SH-SY5Y [18] and with SH-SY5Y [19] was Active.

For `CC12CC3CC(C)(C1)CC(N)(C3)C2` [MEMANTINE], the Activity in the data set on SH-SY5Y [1] is 61.67%; with SH-SY5Y [3] it was 14.57%; in the data set with SH-SY5Y [4] it was “Dde”; in data set [5] it was “Non-Toxic”; in the data set with SH-SY5Y [6], 19.38%; in the data set on SH-SY5Y [8], 59.15%. For the same compound, the Activity is reported as 56.81% in the data set with SH-SY5Y [9]; 19.47% in the data set on SH-SY5Y [14]; 17.08% in the data set with SH-SY5Y [15]; 57.28% with SH-SY5Y [16]; 17.27% with SH-SY5Y [20]; “Non-Toxic” in [21]. Also, the result in the data set with SH-SY5Y [2], in the data set on SH-SY5Y [7], in the data set with SH-SY5Y [10], with SH-SY5Y [11], with SH-SY5Y [12] and in the data set on SH-SY5Y [13] was Active. Further, the result in the data set on SH-SY5Y [17], with SH-SY5Y [18] and in the data set with SH-SY5Y [19] was Active.

The record behind these values is ChEMBL document CHEMBL5107942, “Boron-based hybrids as novel scaffolds for the development of drugs with neuroprotective properties” (RSC Med Chem, 2021).
